From ChEMBL document CHEMBL1144257, “5-Chloroindoloyl glycine amide inhibitors of glycogen phosphorylase: synthesis, in vitro, in vivo, and X-ray crystallographic characterization” (Bioorg Med Chem Lett, 2005)
pIC50: −log10 of the molar value.

Assays:
SK-HEP1 = experiment: Inhibitory concentration against human SK-Hep-1 cells (hepatoma cell line); type: functional, cell-based
Procedure, shortened: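 SK-HEP-1 cells carrying pre-labeled ¹⁴C-glycogen, with phosphorylase activated by forskolin. Glycogenolysis is the ¹⁴C-glycogen (dpm) difference between basal and forskolin-treated cells. Inhibition is expressed as percent of forskolin-induced glycogenolysis in DMSO controls. IC50 from a 6-point curve (0.1–30μM), triplicate points, mean of ≥2 independent experiments where repeated.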

[1] = target: T1, Glycogen phosphorylase, liver form (Homo sapiens, UniProt P06737); experiment: (§1) Inhibitory concentration against glycogen phosphorylase
T1 sequence (P06737 whole entry): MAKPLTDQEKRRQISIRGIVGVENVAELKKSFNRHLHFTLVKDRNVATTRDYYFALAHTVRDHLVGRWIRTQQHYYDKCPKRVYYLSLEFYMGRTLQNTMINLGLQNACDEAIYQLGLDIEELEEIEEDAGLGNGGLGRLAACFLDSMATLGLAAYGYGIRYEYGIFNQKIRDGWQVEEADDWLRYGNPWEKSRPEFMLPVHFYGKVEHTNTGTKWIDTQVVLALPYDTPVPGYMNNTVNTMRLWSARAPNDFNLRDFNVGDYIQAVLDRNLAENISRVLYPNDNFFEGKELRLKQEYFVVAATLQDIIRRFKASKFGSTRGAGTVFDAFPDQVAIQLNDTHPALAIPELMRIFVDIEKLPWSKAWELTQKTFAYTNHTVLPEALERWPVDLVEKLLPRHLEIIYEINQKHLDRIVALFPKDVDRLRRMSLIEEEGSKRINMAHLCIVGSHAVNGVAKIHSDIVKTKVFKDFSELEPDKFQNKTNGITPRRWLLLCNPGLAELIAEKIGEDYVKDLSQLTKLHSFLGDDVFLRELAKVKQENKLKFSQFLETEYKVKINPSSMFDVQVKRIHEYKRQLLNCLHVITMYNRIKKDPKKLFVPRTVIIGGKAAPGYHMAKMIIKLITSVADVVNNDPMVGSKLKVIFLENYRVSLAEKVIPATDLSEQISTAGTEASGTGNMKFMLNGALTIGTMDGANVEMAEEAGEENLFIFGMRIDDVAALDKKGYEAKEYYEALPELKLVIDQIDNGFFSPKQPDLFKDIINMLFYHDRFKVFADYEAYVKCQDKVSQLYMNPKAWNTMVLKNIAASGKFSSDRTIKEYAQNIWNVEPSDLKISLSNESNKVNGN

Mus musculus [2] = experiment: In-vivo minimum effective dose (MED) for reduction of plasma glucose in mouse after 3 hours; type: functional; details: read-out: MED
Procedure, shortened: (§2)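 Fed diabetic ob/ob mice, oral dosing in neat PEG400, starting at […] and then at successively lower doses. Plasma glucose measured 3h post-dose. Lowering is expressed as percent decrease versus vehicle-treated controls within the same experiment, with significance by unpaired t-test on group mean glucose. MED is the lowest dose giving reduction.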

Mus musculus [3] = species on record: Mus musculus; experiment: Percentage of glucose lowering after 3h at minimum effective dose in mouse; type: functional; procedure, shortened: as §2
[4] = target: T1, Glycogen phosphorylase, liver form; experiment: as §1; remark: listed apart in the source
Procedure, shortened: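 Recombinant human liver GPa (50ng), run in the glycogen-synthesis direction at 22°C. Compounds added in 14% DMSO before enzyme. Released phosphate read at 620nm with malachite green/molybdate in HCl after 20min. IC50 from triplicate dose-response curves, mean of ≥3 determinations (≥2 if >500 nM).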

O=C(NCC(=O)N(CCOCCO)C1CCCC1)c1cc2cc(Cl)ccc2[nH]1
pIC50 (SK-HEP1): 5.42 | pIC50 [1]: 6.64 | minimal effective dose (Mus musculus [2]): > 10 mg/kg

O=C(NCC(=O)N(CCO)C1CCOCC1)c1cc2cc(Cl)ccc2[nH]1
pIC50 (SK-HEP1): 5.85 | pIC50 [1]: 6.60 | Activity (Mus musculus [3]): 27% | minimal effective dose (Mus musculus [2]): 5 mg/kg

O=C(NCC(=O)N(CCO)C1CCCC1)c1cc2cc(Cl)ccc2[nH]1
pIC50 (SK-HEP1): 6.85 | pIC50 [1]: 7.24 | Activity (Mus musculus [3]): 25% | minimal effective dose (Mus musculus [2]): 5 mg/kg

O=C(NCC(=O)N(CCO)C1CCC1)c1cc2cc(Cl)ccc2[nH]1
pIC50 (SK-HEP1): 5.70 | pIC50 [1]: 6.89 | Activity (Mus musculus [3]): 30% | minimal effective dose (Mus musculus [2]): 25 mg/kg

O=C(NCC(=O)N(CCO)c1ccccc1)c1cc2cc(Cl)ccc2[nH]1
pIC50 (SK-HEP1): 6.57 | pIC50 [1]: 6.92 | minimal effective dose (Mus musculus [2]): > 10 mg/kg

CN(C)C(=O)[C@H](O)[C@H](Cc1ccccc1)NC(=O)c1cc2cc(Cl)ccc2[nH]1
pIC50 (SK-HEP1): 5.82 | Activity (Mus musculus [3]): 32% | minimal effective dose (Mus musculus [2]): 25 mg/kg

CN(C(=O)CNC(=O)c1cc2cc(Cl)ccc2[nH]1)C1CCCC1
pIC50 (SK-HEP1): 5.77 | pIC50 [1]: 7.26 | Activity (Mus musculus [3]): 36% | minimal effective dose (Mus musculus [2]): 10 mg/kg

O=C(NCC(=O)N(CCOc1ccccc1)C1CCCC1)c1cc2cc(Cl)ccc2[nH]1
pIC50 [4]: 5.85

CCCCN(CCO)C(=O)CNC(=O)c1cc2cc(Cl)ccc2[nH]1
pIC50 (SK-HEP1): 6.00 | pIC50 [1]: 6.92 | minimal effective dose (Mus musculus [2]): > 10 mg/kg

CC(C)(O)CN(C(=O)CNC(=O)c1cc2cc(Cl)ccc2[nH]1)C1CCCC1
pIC50 (SK-HEP1): 5.85 | pIC50 [1]: 6.82 | Activity (Mus musculus [3]): 30% | minimal effective dose (Mus musculus [2]): 10 mg/kg

CC(C)CN(CCO)C(=O)CNC(=O)c1cc2cc(Cl)ccc2[nH]1
pIC50 (SK-HEP1): 5.60 | pIC50 [1]: 6.74 | Activity (Mus musculus [3]): 25% | minimal effective dose (Mus musculus [2]): 25 mg/kg

O=C(NCC(=O)N(CCO)C1CCCCC1)c1cc2cc(Cl)ccc2[nH]1
pIC50 (SK-HEP1): 6.15 | pIC50 [1]: 7.00 | minimal effective dose (Mus musculus [2]): > 10 mg/kg

CN(C(=O)CNC(=O)c1cc2cc(Cl)ccc2[nH]1)C1CCCCC1
pIC50 (SK-HEP1): 5.85 | pIC50 [1]: 6.82 | minimal effective dose (Mus musculus [2]): > 10 mg/kg

N#CCN(C(=O)CNC(=O)c1cc2cc(Cl)ccc2[nH]1)C1CCCC1
pIC50 (SK-HEP1): 6.17 | pIC50 [1]: 7.52 | Activity (Mus musculus [3]): 40% | minimal effective dose (Mus musculus [2]): 10 mg/kg
